From ChEMBL document CHEMBL1667809, “Synthesis and in vitro antibacterial activity of 7-(3-alkoxyimino-5-amino/methylaminopiperidin-1-yl)fluoroquinolone derivatives” (Bioorg Med Chem Lett, 2011)
Values after ≈ are worked out from the molar mass of the structure shown.

How the values were obtained:
[1] = test system: Staphylococcus aureus; assay: Antibacterial activity against methicillin-resistant Staphylococcus aureus 10-05 after 18 to 24 hrs by agar dilution method; assay type: functional
How it was run: (§1)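 Agar dilution on Petri dishes, each inoculated with 10⁴ cfu. Plates incubated at 35 °C for 18–24 h. MIC taken as the lowest test-compound concentration giving no visible growth on the plate. Reference drugs gemifloxacin, ciprofloxacin and levofloxacin run alongside for comparison.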

[2] = test system: Escherichia coli; assay: Antibacterial activity against Escherichia coli 10-02 after 18 to 24 hrs by agar dilution method; assay type: functional
How it was run: (§2)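 Agar dilution on Petri dishes, each inoculated with 10⁴ cfu of the strain and incubated at 35 °C for 18–24 h. MIC read as the lowest compound concentration giving no visible growth on the plate.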

[3] = test system: Klebsiella pneumoniae; assay: Antibacterial activity against Klebsiella pneumoniae 10-1 after 18 to 24 hrs by agar dilution method; assay type: functional; how it was run: as §2
[4] = test system: Staphylococcus aureus; assay: Ratio of compound MIC to LVFX MIC for methicillin-sensitive Staphylococcus aureus 10-04; assay type: functional
[5] = test system: Staphylococcus epidermidis; assay: Ratio of compound MIC to GMFX MIC for methicillin-resistant Staphylococcus epidermidis 10-5; assay type: functional
[6] = test system: Staphylococcus aureus; assay: Antibacterial activity against methicillin-sensitive Staphylococcus aureus 10-04 after 18 to 24 hrs by agar dilution method; assay type: functional; how it was run: as §2
[7] = test system: Staphylococcus aureus; assay: Antibacterial activity against Staphylococcus aureus ATCC 25923 after 18 to 24 hrs by agar dilution method; assay type: functional; how it was run: as §2
[8] = test system: Staphylococcus epidermidis; assay: Ratio of compound MIC to LVFX MIC for methicillin-resistant Staphylococcus epidermidis 10-5; assay type: functional
[9] = test system: Staphylococcus aureus; assay: Ratio of compound MIC to CPFX MIC for methicillin-sensitive Staphylococcus aureus 10-04; assay type: functional
[10] = test system: Pseudomonas aeruginosa; assay: Antibacterial activity against Pseudomonas aeruginosa ATCC 27853 after 18 to 24 hrs by agar dilution method; assay type: functional; how it was run: as §2
[11] = test system: Pseudomonas aeruginosa; assay: Antibacterial activity against Pseudomonas aeruginosa 10-1 after 18 to 24 hrs by agar dilution method; assay type: functional; how it was run: as §2
[12] = Cytotoxicity against african green monkey Vero cells after 24 hrs; assay type: cell-based; conditions: chlorocebus sabaeus
How it was run: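 Vero cells exposed to graded compound concentrations for 24 h, then viability assessed; CC₅₀ derived from the viability data.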

[13] = test system: Streptococcus pyogenes; assay: Antibacterial activity against Streptococcus hemolyticus 1002 after 18 to 24 hrs by agar dilution method; assay type: functional; how it was run: as §2
[14] = test system: Streptococcus pneumoniae; assay: Antibacterial activity against Streptococcus pneumoniae 1001 after 18 to 24 hrs by agar dilution method; assay type: functional; how it was run: as §2
[15] = test system: Staphylococcus epidermidis; assay: Antibacterial activity against methicillin-resistant Staphylococcus epidermidis 10-5 after 18 to 24 hrs by agar dilution method; assay type: functional; how it was run: as §1
[16] = test system: Escherichia coli; assay: Antibacterial activity against Escherichia coli ATCC 25922 after 18 to 24 hrs by agar dilution method; assay type: functional; how it was run: as §2
[17] = test system: Staphylococcus aureus; assay: Ratio of compound MIC to GMFX MIC for methicillin-sensitive Staphylococcus aureus 10-04; assay type: functional
[18] = test system: Staphylococcus epidermidis; assay: Antibacterial activity against methicillin-sensitive Staphylococcus epidermidis 10-4 after 18 to 24 hrs by agar dilution method; assay type: functional; how it was run: as §2
[19] = test system: Staphylococcus epidermidis; assay: Ratio of compound MIC to CPFX MIC for methicillin-resistant Staphylococcus epidermidis 10-5; assay type: functional

Compound	MIC [1] [µg/mL]	MIC [2] [µg/mL]	MIC [3] [µg/mL]	Ratio [4]	Ratio [5]	MIC [6] [µg/mL]	MIC [7] [µg/mL]	Ratio [8]	Ratio [9]	MIC [10] [µg/mL]	MIC [11] [µg/mL]	CC50 at 24 h [12] [µM]	MIC [13] [µg/mL]	MIC [14] [µg/mL]	MIC [15] [µg/mL]	MIC [16] [µg/mL]	Ratio [17]	MIC [18] [µg/mL]	Ratio [19]
CCO/N=C1\CC(NC)CN(c2c(F)cc3c(=O)c(C(=O)O)cn(C4CC4)c3c2F)C1 (stereo not drawn)	4 (≈ 9.21 µM)	0.5 (≈ 1.15 µM)	> 128	4	2	0.25 (≈ 0.575 µM)	0.5 (≈ 1.15 µM)	2	4	128 (≈ 295 µM)	> 128	1010	128 (≈ 295 µM)	1 (≈ 2.3 µM)	2 (≈ 4.6 µM)	0.25 (≈ 0.575 µM)	4	0.5 (≈ 1.15 µM)	–
CO/N=C1\CC(N)CN(c2c(F)cc3c(=O)c(C(=O)O)cn(C4CC4)c3c2OC(F)F)C1 (stereo not drawn)	128 (≈ 282 µM)	0.25 (≈ 0.55 µM)	> 128	–	–	8 (≈ 17.6 µM)	2 (≈ 4.4 µM)	–	–	128 (≈ 282 µM)	> 128	667	> 128	4 (≈ 8.8 µM)	8 (≈ 17.6 µM)	0.25 (≈ 0.55 µM)	–	2 (≈ 4.4 µM)	–
CCO/N=C1\CC(N)CN(c2c(F)cc3c(=O)c(C(=O)O)cn(C4CC4)c3c2OC(F)F)C1 (stereo not drawn)	4 (≈ 8.54 µM)	0.25 (≈ 0.534 µM)	> 128	4	2	0.25 (≈ 0.534 µM)	0.5 (≈ 1.07 µM)	2	4	128 (≈ 273 µM)	> 128	1520	128 (≈ 273 µM)	1 (≈ 2.13 µM)	1 (≈ 2.13 µM)	0.25 (≈ 0.534 µM)	4	0.25 (≈ 0.534 µM)	–
CO/N=C1\CC(N)CN(c2c(F)cc3c(=O)c(C(=O)O)cn4c3c2OC[C@@H]4C)C1 (stereo partly drawn)	128 (≈ 317 µM)	0.5 (≈ 1.24 µM)	64 (≈ 158 µM)	–	–	2 (≈ 4.95 µM)	0.5 (≈ 1.24 µM)	–	–	8 (≈ 19.8 µM)	64 (≈ 158 µM)	1000	64 (≈ 158 µM)	0.5 (≈ 1.24 µM)	8 (≈ 19.8 µM)	0.25 (≈ 0.618 µM)	–	4 (≈ 9.89 µM)	–
CCO/N=C1\CC(N)CN(c2c(F)cc3c(=O)c(C(=O)O)cn4c3c2OC[C@@H]4C)C1 (stereo partly drawn)	4 (≈ 9.56 µM)	0.25 (≈ 0.597 µM)	64 (≈ 153 µM)	4	4	0.5 (≈ 1.19 µM)	0.25 (≈ 0.597 µM)	4	4	8 (≈ 19.1 µM)	32 (≈ 76.5 µM)	1240	8 (≈ 19.1 µM)	0.25 (≈ 0.597 µM)	2 (≈ 4.78 µM)	0.25 (≈ 0.597 µM)	4	0.5 (≈ 1.19 µM)	8
CO/N=C1\CC(N)CN(c2cc3c(cc2F)c(=O)c(C(=O)O)cn3C2CC2)C1 (stereo not drawn)	64 (≈ 165 µM)	0.25 (≈ 0.644 µM)	64 (≈ 165 µM)	–	–	4 (≈ 10.3 µM)	0.5 (≈ 1.29 µM)	–	–	2 (≈ 5.15 µM)	> 128	593	128 (≈ 330 µM)	4 (≈ 10.3 µM)	16 (≈ 41.2 µM)	0.25 (≈ 0.644 µM)	–	8 (≈ 20.6 µM)	–
CCn1cc(C(=O)O)c(=O)c2cc(F)c(N3C/C(=N/OC)CC(N)C3)c(F)c21 (stereo not drawn)	32 (≈ 81.1 µM)	0.25 (≈ 0.634 µM)	> 128	4	–	0.25 (≈ 0.634 µM)	0.25 (≈ 0.634 µM)	–	4	8 (≈ 20.3 µM)	> 128	913	128 (≈ 325 µM)	0.5 (≈ 1.27 µM)	16 (≈ 40.6 µM)	0.25 (≈ 0.634 µM)	–	16 (≈ 40.6 µM)	–
O=C(O)c1cn(C2CC2)c2cc(N3CCNCC3)c(F)cc2c1=O [CIPROFLOXACIN]	64 (≈ 193 µM)	–	32 (≈ 96.6 µM)	–	–	–	0.25 (≈ 0.754 µM)	–	–	32 (≈ 96.6 µM)	1 (≈ 3.02 µM)	–	64 (≈ 193 µM)	0.03 (≈ 0.0905 µM)	16 (≈ 48.3 µM)	–	–	1 (≈ 3.02 µM)	–
CO/N=C1\CN(c2nc3c(cc2F)c(=O)c(C(=O)O)cn3C2CC2)CC1CN (stereo not drawn) [GEMIFLOXACIN]	4 (≈ 10.3 µM)	0.06 (≈ 0.154 µM)	32 (≈ 82.2 µM)	–	–	2 (≈ 5.14 µM)	0.008 (≈ 0.0205 µM)	–	–	2 (≈ 5.14 µM)	1 (≈ 2.57 µM)	–	8 (≈ 20.5 µM)	0.008 (≈ 0.0205 µM)	8 (≈ 20.5 µM)	0.015 (≈ 0.0385 µM)	–	0.25 (≈ 0.642 µM)	–
C[C@H]1COc2c(N3CCN(C)CC3)c(F)cc3c(=O)c(C(=O)O)cn1c23.C[C@H]1COc2c(N3CCN(C)CC3)c(F)cc3c(=O)c(C(=O)O)cn1c23.O [LEVOFLOXACIN]	32	–	32	–	–	8	0.125	–	–	–	–	–	32	0.015	8	–	–	2	–
